Tests used:
[1] = target: T1, hDAO (human diamine oxidase) (Homo sapiens, UniProt P19801); assay: Inhibition of hDAO putrescine oxidation; format: biochemical; settings: for Mode of Inhibition: hDAO, putrescine oxidation, global nonlinear regression
T1 sequence (P19801 20-751): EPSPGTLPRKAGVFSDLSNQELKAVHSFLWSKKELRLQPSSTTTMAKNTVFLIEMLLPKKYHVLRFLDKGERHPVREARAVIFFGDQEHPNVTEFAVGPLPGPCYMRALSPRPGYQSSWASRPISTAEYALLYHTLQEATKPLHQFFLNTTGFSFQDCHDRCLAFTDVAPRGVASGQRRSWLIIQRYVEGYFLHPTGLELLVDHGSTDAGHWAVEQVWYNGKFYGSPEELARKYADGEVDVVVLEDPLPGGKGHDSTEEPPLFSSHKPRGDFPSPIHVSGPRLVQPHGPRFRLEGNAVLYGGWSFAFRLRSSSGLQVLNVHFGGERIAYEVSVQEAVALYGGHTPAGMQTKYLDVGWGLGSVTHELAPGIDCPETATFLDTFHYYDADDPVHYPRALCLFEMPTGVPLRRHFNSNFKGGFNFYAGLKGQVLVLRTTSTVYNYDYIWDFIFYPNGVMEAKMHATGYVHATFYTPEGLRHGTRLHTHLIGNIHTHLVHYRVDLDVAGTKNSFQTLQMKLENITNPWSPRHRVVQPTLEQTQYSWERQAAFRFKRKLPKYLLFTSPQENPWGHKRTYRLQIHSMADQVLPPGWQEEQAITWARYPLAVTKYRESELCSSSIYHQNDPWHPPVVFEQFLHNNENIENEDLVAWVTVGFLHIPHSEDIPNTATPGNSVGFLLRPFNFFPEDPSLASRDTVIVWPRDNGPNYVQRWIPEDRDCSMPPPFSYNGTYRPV

[2] = patients, intravenous treatment; ref [59], [73], [79]–[81]; cited from earlier work
hVAP-1 = target: T2, hVAP-1 (Homo sapiens, UniProt Q16853); assay: Inhibition of hVAP-1 amine oxidase activity; format: biochemical; settings: for Mode of Inhibition: hVAP-1
T2 sequence (Q16853 1-763): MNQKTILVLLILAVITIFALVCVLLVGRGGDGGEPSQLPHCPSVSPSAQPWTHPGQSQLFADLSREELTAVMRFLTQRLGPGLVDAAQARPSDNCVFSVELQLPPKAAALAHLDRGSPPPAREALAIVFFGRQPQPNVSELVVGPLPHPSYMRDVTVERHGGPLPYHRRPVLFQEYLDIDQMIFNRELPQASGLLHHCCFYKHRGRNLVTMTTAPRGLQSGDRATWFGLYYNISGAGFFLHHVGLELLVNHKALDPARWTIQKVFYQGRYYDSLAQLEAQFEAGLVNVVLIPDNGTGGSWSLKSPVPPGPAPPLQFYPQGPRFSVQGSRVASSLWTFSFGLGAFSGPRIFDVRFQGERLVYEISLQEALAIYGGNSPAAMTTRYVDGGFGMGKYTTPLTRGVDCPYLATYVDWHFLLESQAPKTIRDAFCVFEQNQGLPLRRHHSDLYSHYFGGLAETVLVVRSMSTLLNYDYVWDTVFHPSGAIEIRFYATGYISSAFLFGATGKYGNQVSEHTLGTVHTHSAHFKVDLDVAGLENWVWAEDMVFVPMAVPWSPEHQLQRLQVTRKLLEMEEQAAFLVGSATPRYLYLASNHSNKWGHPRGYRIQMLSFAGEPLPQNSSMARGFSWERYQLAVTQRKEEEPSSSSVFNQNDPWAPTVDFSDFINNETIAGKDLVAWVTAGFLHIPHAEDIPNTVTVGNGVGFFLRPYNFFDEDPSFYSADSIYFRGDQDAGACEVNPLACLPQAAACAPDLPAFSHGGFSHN
Method in brief: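 Purified human VAP-1 was supplied as a gift. Activity was followed as benzaldehyde production at 250 nm over 5 min (ε 12,800 M⁻¹cm⁻¹) in 100 mM potassium phosphate, pH 7.2, at 37 °C, with and without test compound. Ki and mode came from global nonlinear regression, choosing the best-fitting competitive, uncompetitive, noncompetitive or mixed model.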

[3] = AIDS patients under pentamidine treatment; ref [72]–[78]; cited from earlier work

Row | Structure (SMILES) | Ki [1] [µM] | Mode of Inhibition [1] | inhibition of hDAO, in words [1] | also measured
1 | NCCCCN [putrescine, 1,4-diaminobutane] | 2270 ± 140 |  |  | 
2 | NNC(=O)c1ccncc1 [Isoniazid] | 970 ± 50 | purely noncompetitive |  | 
3 | N=C(N)c1ccc(OCCCCCOc2ccc(C(=N)N)cc2)cc1 [Pentamidine, 1,5-bis(4-amidinophenoxy)pentane] |  | mixed type/partial competitive inhibition | very potent inhibitors | Plasma concentration, lower end of range [2]: 25 ng/mL; Plasma concentration, lower end of range (molar) [2]: 43 nM; Plasma concentration, upper end of range [2]: 1.4 g/mL; Plasma concentration, upper end of range (molar) [2]: 2300 nM; Ki (hVAP-1): 1.1 ± 0.04 µM; Mode of Inhibition (hVAP-1): Noncompetitive; Mode of Inhibition (hVAP-1; listed as pentamidine): purely noncompetitive; AIDS patients with adverse side effects [3]: at least 70%
4 | CN/C(=N/CCSCc1nc[nH]c1C)NC#N [Cimetidine] | 90 ± 14 | Mixed |  | 
5 | Clc1cccc(Cl)c1N=C1NCCN1 [Clonidine] | 100 ± 8 | Mixed | weak inhibitor | 
6 | N=C(N)c1ccc(N=NNc2ccc(C(=N)N)cc2)cc1 [Berenil, 1,3-bis(4’-amidinophenyl)triazene] |  | Mixed | very potent inhibitors | Mode of Inhibition ([1]; listed as berenil): mixed type/partial competitive inhibition

— publication PMC2791411 (Biochemistry, 2009)
